Activity calls are given as the source filed them. Rule as the data show it, unless noted: active = inhibition above about 30%; inactive = the rest.
Legend:
[1] = Her2 expression decrease, cell viability multiplex – SKBR3 breast tumor cells, AlphaScreen, ATP viability, primary screen (AID 461;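 active = Her2 level under about 52% in both replicate screens, with viability over 70% of control, limit read from the data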;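 as to Her2 level: lower value means less Her2 protein in the cells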;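 as to viability: percent of carrier control wells set as 100% viability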); conditions: SKBR3 Her2 protein level, 18-24 h, measured here: SKBR3 viability, ATP luminescence, at 10 µM
[2] = target: Receptor tyrosine-protein kinase erbB-2 (Homo sapiens) (UniProt P04626); test: as above; conditions: 18-24 h, at 10 µM, stronger effect = lower value
[3] = reduced viability of SK-BR-3 breast cancer cells – cell-based, 24 h, human, pilot screen (AID 572;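 active = viability at or below 10% of carrier control in both of two separate runs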;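 also: compound exposure lasted between 18 and 24 h rather than exactly 24 h; 100% = carrier-treated control wells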); conditions: SK-BR-3 viability, CellTiter-Glo luminescence, at 10 µM, stronger effect = lower value
[4] = HUVEC growth inhibition – cell-based, human, primary screen (AID 575;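 active = viability at or below 30% in both replicate assays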;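 also: 100% = median of untreated cell wells with 0.1% DMSO on each plate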); conditions: HUVEC proliferation, CellTiter-Glo luminescence, 72 h; at 10 µM; stronger effect = lower value
Summary of the method: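 Test system: HUVEC primary cells. Quantity: 1250 endothelial cells in each well. Dosing: single-point 10 µM, DMSO 0.1% final. Incubation: 72 h treatment at 37 °C. Measured by: CTG luminescence. Control set: DMSO cell controls and MePR drug controls. Plate: collagen-coated 384-well format.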

[5] = H69AR cell proliferation blockers – human, duplicate replicates, primary screen (AID 580;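 active = viability at or under a set limit in both replicates, limit being median viability minus 3 SD, cut at about 48% in these data, passing the limit was not always enough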;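 also: 100% = mean luminescence of untreated wells and 0% = no signal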); conditions: H69AR lung tumor cells viability, ATP luminescence, 72 h; at 10 µM; stronger effect = lower value
[6] = MRP1 drug-resistance reversers in H69AR cells – cell-based, doxorubicin co-treatment, pilot screen (AID 601;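 active = viability loss from added drug above about 55%, and viability with drug at most 40%, in both replicates, limit read from the data, passing the limit was not always enough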); conditions: CellTiter-Glo, 72 h, at 10 µM; for differential viability (reversal): stronger effect = higher value
[7] = yeast transport mutant growth inhibition pilot in 384-well plates, post-Golgi transport modulator project (AID 636; in the data active = inhibition above about 31%); conditions: absorbance 615 nm, about 18 h, stronger effect = higher value
[8] = growth suppression of yeast trafficking mutant, preliminary HTS, modulators of trafficking downstream of Golgi apparatus project, 1536-format plate, OD 615 nm (AID 637); conditions: yeast transport mutant growth, absorbance 615 nm, 18 h; stronger effect = higher value
[9] = H69AR cells + 2 uM doxorubicin, measured here: viability with 2 uM doxorubicin, stronger effect = lower value
[10] = H69AR cells, compound alone cytotoxicity

Sequence of Receptor tyrosine-protein kinase erbB-2 (Homo sapiens) (P04626 whole entry, looked up): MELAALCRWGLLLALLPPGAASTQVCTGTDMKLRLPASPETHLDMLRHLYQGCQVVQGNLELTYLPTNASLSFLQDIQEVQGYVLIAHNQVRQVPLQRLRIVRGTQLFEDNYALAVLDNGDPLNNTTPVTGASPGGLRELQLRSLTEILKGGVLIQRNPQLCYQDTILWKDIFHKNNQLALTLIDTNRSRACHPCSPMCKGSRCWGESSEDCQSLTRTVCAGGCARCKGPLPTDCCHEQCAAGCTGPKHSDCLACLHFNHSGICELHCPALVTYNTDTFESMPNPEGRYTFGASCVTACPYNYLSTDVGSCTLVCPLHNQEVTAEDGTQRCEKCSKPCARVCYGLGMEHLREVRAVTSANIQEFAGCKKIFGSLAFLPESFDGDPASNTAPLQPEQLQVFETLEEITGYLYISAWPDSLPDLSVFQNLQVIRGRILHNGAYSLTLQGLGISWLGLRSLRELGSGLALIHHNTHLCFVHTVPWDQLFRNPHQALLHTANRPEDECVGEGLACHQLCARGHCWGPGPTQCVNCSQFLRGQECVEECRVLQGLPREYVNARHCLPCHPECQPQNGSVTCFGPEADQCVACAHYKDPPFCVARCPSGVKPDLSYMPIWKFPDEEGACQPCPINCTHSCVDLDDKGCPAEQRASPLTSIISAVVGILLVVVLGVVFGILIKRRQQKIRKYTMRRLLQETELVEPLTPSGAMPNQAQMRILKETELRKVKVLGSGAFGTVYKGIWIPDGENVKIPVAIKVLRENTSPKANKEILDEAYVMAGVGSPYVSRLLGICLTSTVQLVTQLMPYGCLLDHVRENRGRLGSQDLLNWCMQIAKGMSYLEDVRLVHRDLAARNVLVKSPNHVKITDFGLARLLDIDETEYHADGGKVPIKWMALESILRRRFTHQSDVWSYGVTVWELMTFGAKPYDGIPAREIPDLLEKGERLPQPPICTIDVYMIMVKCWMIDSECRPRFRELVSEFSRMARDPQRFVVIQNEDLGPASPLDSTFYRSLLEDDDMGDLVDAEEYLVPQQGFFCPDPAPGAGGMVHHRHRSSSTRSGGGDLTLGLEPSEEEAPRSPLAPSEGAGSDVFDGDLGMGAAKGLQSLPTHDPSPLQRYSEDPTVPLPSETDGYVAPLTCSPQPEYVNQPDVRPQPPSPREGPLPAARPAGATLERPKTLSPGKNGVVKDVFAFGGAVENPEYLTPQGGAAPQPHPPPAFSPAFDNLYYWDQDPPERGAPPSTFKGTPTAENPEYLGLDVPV

| SMILES | viability [1] | Her2 level [2] | viability [3] | viability [4] | viability [5] | differential viability (reversal) ([6]; H69AR cells + 2 uM doxorubicin) | viability [6, 9] | viability [6, 10] | inhibition [7] | inhibition [8] |
| --- | --- | --- | --- | --- | --- | --- | --- | --- | --- | --- |
| CCCCC(=O)NCCc1cc2ccc(OC)cc2[nH]c1=O | 91.5% | 85.5% (inactive) | 91.5% (inactive) | 102% (inactive) | 103% (inactive) | 7.54% (inactive) | 95.4% | 103% | -7.95% (inactive) | -3.33% (inactive) |
| Cc1coc2cc3oc(=O)c4c(c3cc12)CCC4 | 111% | 81.5% (inactive) | 111% (inactive) | 85.1% (inactive) | 104% (inactive) | 6.42% (inactive) | 97.2% | 104% | -2.7% (inactive) | -2.86% (inactive) |
| CCOc1ccccc1C(=O)NC(C)c1ccc2c(c1)OCO2 (stereo not given) | 104% | 99% (inactive) | 104% (inactive) | 67.6% (inactive) | 23.5% (active) | -56.4% (inactive) | 80% | 23.5% | -6.89% (inactive) | -4.26% (inactive) |
| Cc1ccc(CSC2=NCCN2C(=O)c2ccco2)cc1 | 95.5% | 98% (inactive) | 95.5% (inactive) | 92.8% (inactive) | 84.3% (inactive) | 2.8% (inactive) | 81.5% | 84.3% | -3.85% (inactive) | 3.83% (inactive) |
| O=S(=O)(NCCCCCNS(=O)(=O)c1ccccc1)c1ccccc1 | 92.5% | 90.5% (inactive) | 92.5% (inactive) | 112% (inactive) | 93.2% (inactive) | -13.4% (inactive) | 107% | 93.2% | -4% (inactive) | -3.39% (inactive) |
| COc1cc(S(=O)(=O)NC2CCCCC2)ccc1Cl | 94.5% | 84.5% (inactive) | 94.5% (inactive) | 82.3% (inactive) | 92.7% (inactive) | 7.43% (inactive) | 85.3% | 92.7% | -3.95% (inactive) | -2.7% (inactive) |
| COc1cccc(-c2cc(C(=O)N3CCc4ccccc4C3)no2)c1 | 99.5% | 104% (inactive) | 99.5% (inactive) | 67.7% (inactive) | 96.8% (inactive) | -5.97% (inactive) | 103% | 96.8% | -8.51% (inactive) | -4.59% (inactive) |
| CCCNS(=O)(=O)c1ccc(OCC(=O)NCc2ccc3c(c2)OCO3)cc1 | 105% | 89.5% (inactive) | 105% (inactive) | 88.2% (inactive) | 94.1% (inactive) | 4.96% (inactive) | 89.1% | 94.1% | -6.05% (inactive) | 11% (inactive) |
| Cc1ccc2nc(NC(=O)C3CCCN(S(=O)(=O)c4cnc[nH]4)C3)sc2c1 (stereo not given) | 96.5% | 92% (inactive) | 96.5% (inactive) | 98% (inactive) | 81.9% (inactive) | -9.05% (inactive) | 90.9% | 81.9% | -2.67% (inactive) | -3.11% (inactive) |
| O=C(COC(=O)c1ccc(Br)o1)Nc1ccc(S(=O)(=O)N2CCCC2)cc1 | 80% | 74.5% (inactive) | 80% (inactive) | 102% (inactive) | 95.6% (inactive) | 13.3% (inactive) | 82.3% | 95.6% | -6.35% (inactive) | -1% (inactive) |
| OC1C[N+]2(CCCCC2)C1 | 98% | 82% (inactive) | 98% (inactive) | 99.6% (inactive) | 109% (inactive) | 13% (inactive) | 95.6% | 109% | -4.8% (inactive) | -3.23% (inactive) |
| CCC(C)Nc1nc2c(c(=O)n(C)c(=O)n2C)n1Cc1ccc(F)cc1 (stereo not given) | 90.5% | 86.5% (inactive) | 90.5% (inactive) | 88.6% (inactive) | 83.3% (inactive) | -14.3% (inactive) | 97.6% | 83.3% | -5.27% (inactive) | 5.08% (inactive) |
| CC(C(=O)c1ccccc1)n1cnc2ccccc2c1=O (stereo not given) | 94.5% | 87% (inactive) | 94.5% (inactive) | 86.6% (inactive) | 89.6% (inactive) | 9.12% (inactive) | 80.5% | 89.6% | -5.73% (inactive) | 2.42% (inactive) |
| Cc1cc(C)c2c(C)nn(C3CCCCC3)c2n1 | 81.5% | 114% (inactive) | 81.5% (inactive) | 80.8% (inactive) | 95.5% (inactive) | 12.3% (inactive) | 83.2% | 95.5% | 6.62% (inactive) | 14.1% (inactive) |
| O=C(O)CCNc1ccc2c(c1)OCCO2 | 97.5% | 86.5% (inactive) | 97.5% (inactive) | 109% (inactive) | 86.9% (inactive) | 7.24% (inactive) | 79.6% | 86.9% | -5.14% (inactive) | -2.67% (inactive) |
| Cn1c(SCC(=O)N2CCOCC2)nnc1-c1cnccn1 | 109% | 116% (inactive) | 109% (inactive) | 101% (inactive) | 109% (inactive) | 10.4% (inactive) | 98.7% | 109% | -4.34% (inactive) | -9.17% (inactive) |

| SMILES | viability [1] | Her2 level [2] | viability [3] | viability [4] | viability [5] | differential viability (reversal) ([6]; H69AR cells + 2 uM doxorubicin) | viability [6, 9] | viability [6, 10] | inhibition [7] | inhibition [8] |
| --- | --- | --- | --- | --- | --- | --- | --- | --- | --- | --- |
| O=C(Nc1ncc(Br)s1)C1CCCN1S(=O)(=O)c1cccc2cccnc12 (stereo not given) | 93% | 81.5% (inactive) | 93% (inactive) | 87.4% (inactive) | 29.8% (active) | -10.8% (inactive) | 40.6% | 29.8% | -0.38% (inactive) | -1.5% (inactive) |
| COc1ccc(-c2nc(C#N)c(N3CCN(c4ccccc4)CC3)o2)cc1 | 94.5% | 98.5% (inactive) | 94.5% (inactive) | 94.7% (inactive) | 105% (inactive) | 11.7% (inactive) | 93.8% | 105% | -2.05% (inactive) | 3.33% (inactive) |
| O=C(NCc1ccc2c(c1)OCO2)c1ccccn1 | 98.5% | 107% (inactive) | 98.5% (inactive) | 92.8% (inactive) | 88.5% (inactive) | 3.29% (inactive) | 85.2% | 88.5% | -6.27% (inactive) | -12.1% (inactive) |
| O=C(NCc1ccccc1)c1ccc(OC2CSC2)cc1 | 88% | 103% (inactive) | 88% (inactive) | 91.5% (inactive) | 112% (inactive) | 18.5% (inactive) | 93.6% | 112% | 2.34% (inactive) | -11% (inactive) |
| COc1ccc2c(CC(=O)Nc3nnc(C4CC4)s3)coc2c1 | 120% | 81% (inactive) | 120% (inactive) | 89.4% (inactive) | 99.4% (inactive) | 5.3% (inactive) | 94.1% | 99.4% | -7.26% (inactive) | -1.9% (inactive) |
| O=S1(=O)CC(N2CCOCC2)c2ccccc21 (stereo not given) | 95% | 98% (inactive) | 95% (inactive) | 92.2% (inactive) | 103% (inactive) | 4.56% (inactive) | 98.1% | 103% | 0.27% (inactive) | -9.52% (inactive) |
| Cc1sc2c(c1C)CN(C1CC(C)(C)NC(C)(C)C1)CN2C(=O)c1ccco1 | 86.5% | 80.5% (inactive) | 86.5% (inactive) | 75.7% (inactive) | 83.7% (inactive) | 0.235% (inactive) | 83.4% | 83.7% | -7.33% (inactive) | 1.8% (inactive) |
| O=C(CSc1ncccn1)NCc1ccccc1 | 94% | 112% (inactive) | 94% (inactive) | 106% (inactive) | 105% (inactive) | 5.14% (inactive) | 100% | 105% | 4.4% (inactive) | -8.71% (inactive) |
| Nc1ccc(C(=O)OCCCc2nc3ccccc3[nH]2)cc1 | 92% | 107% (inactive) | 92% (inactive) | 97.9% (inactive) | 99.1% (inactive) | 1.74% (inactive) | 97.4% | 99.1% | 5.41% (inactive) | -19.1% (inactive) |
| CCN(C(=O)c1cn(C)c(=O)c2cc(OC)c(OC)cc12)c1ccccc1C | 108% | 75% (inactive) | 108% (inactive) | 106% (inactive) | 98.2% (inactive) | 7.24% (inactive) | 91% | 98.2% | -0.54% (inactive) | -1.43% (inactive) |
| O=C1CC(c2cccs2)CC2=C1C(c1ccccc1)n1ncnc1N2 (stereo not given) | 105% | 104% (inactive) | 105% (inactive) | 100% (inactive) | 93.8% (inactive) | -5.41% (inactive) | 99.2% | 93.8% | -4.53% (inactive) | -2.3% (inactive) |
| O=C(CCN1C(=O)COc2ccccc21)NCCCN1CCN(c2ccccc2F)CC1 | 105% | 118% (inactive) | 105% (inactive) | 90.6% (inactive) | 84.6% (inactive) | 5.56% (inactive) | 79% | 84.6% | -3.64% (inactive) | -2.5% (inactive) |
| CCCc1nc(N2CCOCC2)c(C#N)c2c1CCCC2 | 81% | 86.5% (inactive) | 81% (inactive) | 81.5% (inactive) | 91.4% (inactive) | -0.135% (inactive) | 91.5% | 91.4% | -0.13% (inactive) | 6.77% (inactive) |
| O=C1CSC(c2cn(-c3ccccc3)nc2-c2ccccc2)N1Cc1ccco1 (stereo not given) | 97% | 110% (inactive) | 97% (inactive) | 63.1% (inactive) | 88.3% (inactive) | 17.7% (inactive) | 70.6% | 88.3% | 0.92% (inactive) | 3.55% (inactive) |
| O=C(CCN1C(=O)COc2ccccc21)NCCN1CCN(c2cccc(Cl)c2)CC1 | 94.5% | 84% (inactive) | 94.5% (inactive) | 90.9% (inactive) | 83.8% (inactive) | -11.3% (inactive) | 95.1% | 83.8% | -1.04% (inactive) | -3.33% (inactive) |
| c1coc(Cn2nnnc2CN2CCN(C3CCCC3)CC2)c1 | 90.5% | 107% (inactive) | 90.5% (inactive) | 92.8% (inactive) | 93.2% (inactive) | 4.64% (inactive) | 88.6% | 93.2% | -4.67% (inactive) | -8.41% (inactive) |
